We go through 7 molecules from ChEMBL document CHEMBL1765035, “Radiosynthesis and in vivo evaluation of 1-[18F]fluoroelacridar as a positron emission tomography tracer for P-glycoprotein and breast cancer resistance protein” (Bioorg Med Chem, 2011).

Data set [1] is described as follows: Inhibition of human Pgp overexpressed in […]-MDR1 cells assessed as inhibition of R123 efflux after 60 mins. It counts as cell-based, MDCK-II. As to conditions: 1 h.
In data set [2] the test system is Brain. In words: Drug uptake in Sprague-Dawley rat brain at 33 +/- 3 MBq, iv administered 60 mins before 5 mg/kg, iv elacridar injection measured after 0.9 to 1.3 mins. Type of data set: ADME, organism-based. Set-up: dose 5 mg/kg, route intravenous. Particulars: in vivo. In short, it runs like this: (§1)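 Isoflurane-anaesthetised female Sprague Dawley rats (n=3, warmed about 38°C), femoral catheters. [18F] tracer given i.v. (33±3 MBq), followed by a dynamic 150 min microPET scan. […] Whole brain or humerus outlined on summation images; time-activity curves given as SUV (mean±SD).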

For data set [3], the system named is Brain. Nature of the data set: Drug uptake in Sprague-Dawley rat brain at 33 +/- 3 MBq, iv administered 60 mins before 5 mg/kg, iv elacridar injection measured after 25 mins. Type of data set: ADME, organism-based. Set-up: dose 5 mg/kg, route intravenous. As to conditions: in vivo. In short, it runs like this: as §1
Data set [4] deals with Brain. Nature of the data set: Drug uptake in Sprague-Dawley rat brain at 33 +/- 3 MBq, iv administered 60 mins before 5 mg/kg, iv elacridar injection measured after 140 mins. It counts as ADME, organism-based. Set-up: dose 5 mg/kg, route intravenous. As to conditions: in vivo. In short, it runs like this:
as §1

The nature of data set [5]: Drug uptake in Sprague-Dawley rat humerus after 1.8 mins in presence of 5 mg/kg elacridar. Type of data set: ADME, organism-based. Set-up: dose 5 mg/kg. Particulars: in vivo, 0.03 h. In short, it runs like this:
as §1

Data set [6] is described as follows: Drug uptake in Sprague-Dawley rat humerus after 140 mins in presence of 5 mg/kg elacridar. Type of data set: ADME, organism-based. Set-up: dose 5 mg/kg. As to conditions: in vivo. A digest of the protocol: as §1
Data set [7] concerns Plasma. Nature of the data set: Drug concentration in Sprague-Dawley rat plasma assessed as radiometabolites at 74 +/- 23 MBq after 10 mins by SPE assay relative to total plasma concentration. It counts as ADME, cell-free. A digest of the protocol:
(§2)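 Female Sprague Dawley rats (n=3, isoflurane, no PET) given [18F] tracer i.v. (74±23 MBq). Blood drawn at 10, 20, 30 min and terminally at 40 min. Plasma centrifuged and run through SPE. Polar radiometabolites are counted as fractions 1+2 by gamma counter, as % of total plasma activity. At 40 min the MeOH fraction also went to reversed-phase HPLC.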

Data set [8] deals with Plasma. Nature of the data set: Drug concentration in Sprague-Dawley rat plasma assessed as radiometabolites at 74 +/- 23 MBq after 20 mins by SPE assay relative to total plasma concentration. It counts as ADME, cell-free. A digest of the protocol:
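Female Sprague-Dawley rats (n=3) under isoflurane, given i.v. [18F]-tracer (74±23 MBq, 17.2±3.9 nmol or 37±10 μg/kg unlabelled) without PET imaging. Arterial blood was drawn at 10, 20 and 30 min, with a terminal sample at 40 min. Plasma was obtained by centrifugation (3000×g, 5 min) and run through solid-phase extraction. The plasma, H2O and MeOH fractions were gamma-counted. Polar radiometabolites (fractions 1+2) are given as % of total plasma activity.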

The test system of data set [9] is Plasma. In words: Drug concentration in Sprague-Dawley rat plasma assessed as radiometabolites at 74 +/- 23 MBq after 30 mins by SPE assay relative to total plasma concentration. Particulars: 0.5 h. It counts as ADME, cell-free. In short, it runs like this: as §2
Data set [10] has as its system Plasma. In words: Drug concentration in Sprague-Dawley rat plasma assessed as radiometabolites at 74 +/- 23 MBq after 40 mins by SPE assay relative to total plasma concentration. It counts as ADME, cell-free. A digest of the protocol:
as §2

Data set [11] has as its system Brain. Nature of the data set: Drug uptake in Sprague-Dawley rat brain after 40 mins by reversed-phase HPLC. It counts as ADME, tissue-based. As to conditions: in vivo. In short, it runs like this:
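Same rat group (n=3) injected i.v. with [18F] tracer and sacrificed at 40 min. Brain washed with ice-cold H2O, homogenized in 0.9% NaCl and extracted with CH3CN. Supernatant diluted 1:1 with 0.1% TFA and analysed by reversed-phase HPLC with UV 257 nm and radioactivity detection. Value is unchanged tracer as % of total brain radioactivity.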

Data set [12] can be described thus: Ratio of drug level in brain to blood in wild-type mouse. It counts as ADME, tissue-based. In short, it runs like this:
(§3)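 Female FVB wild-type and Mdr1a/b(−/−)Bcrp1(−/−) mice (n=3 each), isoflurane-anaesthetised. [18F] tracer given via tail vein (6±1 MBq), 60 min dynamic microPET. Brain SUV at 50-60 min divided by whole-blood SUV; blood taken retro-orbitally at scan end and gamma-counted. Groups compared by 2-tailed t-test.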

A short description of data set [13]: Ratio of drug level in brain to blood in Mdr1a/b(-/-)/Bcrp1(-/-) mouse. It counts as ADME, tissue-based. A digest of the protocol:
as §3

For a further data set, the system named is MDCK-II. As to conditions: Homo sapiens, 3.7 uM.

Take `COc1cc2c(cc1OC)CN(CCc1ccc(NC(=O)c3ccc(Cl)c4c(=O)c5cccc(OC)c5[nH]c34)cc1)CC2`: the IC50 in data set [1] was determined as 3800 nM.
The same measure, in the same setting: in the case of `COc1cc2c(cc1OC)CN(CCc1ccc(NC(=O)c3ccc([N+](=O)[O-])c4c(=O)c5cccc(OC)c5[nH]c34)cc1)CC2` it was 1600 nM; in that of `COc1cc2c(cc1OC)CN(CCc1ccc(NC(=O)c3cc(Cl)cc4c(=O)c5cccc(OC)c5[nH]c34)cc1)CC2`, 1400 nM.
The same measure, in the same setting: in the case of `COc1cc2c(cc1OC)CN(CCc1ccc(NC(=O)c3ccc(F)c4c(=O)c5cccc(OC)c5[nH]c34)cc1)CC2` it was 1700 nM.
Take `COc1cc2c(cc1OC)CN(CCc1ccc(NC(=O)c3cc(F)cc4c(=O)c5cccc(OC)c5[nH]c34)cc1)CC2`: in data set [1], the IC50 was determined as 600 nM.
Regarding `COc1cc2c(cc1OC)CN(CCc1ccc(NC(=O)c3ccc([18F])c4c(=O)c5cccc(OC)c5[nH]c34)cc1)CC2`, the SUV is recorded as 0.46 with Brain [2]; 0.14 in the data set with Brain [3]; 1.14 with Brain [4]; 1.42 in data set [5]; 4.59 in [6]. Moreover, the Cp turned out to be 6% in the data set with Plasma [7], 6% in the data set with Plasma [8], 12% in the data set with Plasma [9] and 13% with Plasma [10]. Also, the Drug uptake with Brain [11] is given as 93%. In addition, the Kp was found to be 1.5 in data set [12] and 11.6 in data set [13].
With `COc1cc2c(cc1OC)CN(CCc1ccc(NC(=O)c3cccc4c(=O)c5cccc(OC)c5[nH]c34)cc1)CC2`, the inhibition in the data set with MDCK-II was 100%.
